Compounds with a hit are over-represented: about 2.3% of the library has one in this group of screens.
DENV2 CPE rescue = inhibitors of DENV2 cytopathic effect, primary screen, cell-based, plate reader, single concentration; DENV2-infected cells, cytopathic effect rescue; CPE inhibition, % at 9.99 µM; actives 1.7% (n = 350,000); AID 651640, 2012; in the data active = CPE inhibition above about 20%, passing the limit was not always enough; inconclusive = no clear call, values can overlap the other calls; tested in BHK-21 cells;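 also: 0% = median of neutral control wells and 100% = median of positive control wells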
Cneo AK release = Cryptococcus neoformans cell lysis inducers, primary screen, AK release luminescence, single concentration | AID 651654, 2012 | C. neoformans lysis, adenylate kinase release luminescence, 4 h; normalised: neutral wells 0, clomiphene wells 100 | actives 0.2% (n = 360,000) | lysis activity, % at 15 µM;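 active = mean lysis activity across replicates of at least 80%, whatever share of replicates individually reach that level; inactive = mean lysis activity below 80%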
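Assay system: Cryptococcus neoformans yeast cells / Dosing: single-point compound dose / Timing: 4 h at 37 °C static, read 1 h later / Measured by: luminescence of released adenylate kinase using an AK detection reagent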
F508del corr = F508del CFTR correction, initial screen, CFBE line, single point | AID 720511, 2013 | CFBE cells, YFP halide quenching; stimulated with forskolin plus potentiator P3; % fluorescence drop versus neutral controls | actives 0.36% (n = 350,000) | activity (quench increase), % at 7.58 µM;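 active = mean added fluorescence quench of at least 8% versus neutral control, with both replicates also reaching 8%; inconclusive = only one of the mean or replicate conditions met; inactive = mean below 8% and not both replicates reaching 8%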;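 also: cells transiently co-express mutant CFTR-F508del with the halide-sensitive YFP; corrector assay measuring rescue of mutant channel to the surface after 24 h compound exposure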
ERp5 inh = inhibitors of ERp5-driven insulin aggregation, primary screen, biochemical, turbidity, absorbance 650 nm, single point; 90 min; Protein disulfide-isomerase A6 (Homo sapiens), Q15084; inhibition, % at 9.99 µM; actives 0.05% (n = 350,000); AID 651711, 2012;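 active = mean replicate inhibition above about 25%, with every replicate also reaching it, limit read from the data, passing the limit was not always enough; inconclusive = only one of those two criteria met; inactive = neither criterion met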
PDI inh = inhibitors of human PDI, primary screen, biochemical, turbidity, single point, plate reader; Protein disulfide-isomerase (Homo sapiens), P07237; PDI insulin aggregation turbidity, A650, 90 min; inhibition, % at 10 µM; actives 0.052% (n = 350,000);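 active = mean inhibition across replicates of 30% or more, whatever share of single replicates reach that level; inconclusive = mean inhibition below 30% while every single replicate reaches 30%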
Target sequence (P07237 whole entry, looked up): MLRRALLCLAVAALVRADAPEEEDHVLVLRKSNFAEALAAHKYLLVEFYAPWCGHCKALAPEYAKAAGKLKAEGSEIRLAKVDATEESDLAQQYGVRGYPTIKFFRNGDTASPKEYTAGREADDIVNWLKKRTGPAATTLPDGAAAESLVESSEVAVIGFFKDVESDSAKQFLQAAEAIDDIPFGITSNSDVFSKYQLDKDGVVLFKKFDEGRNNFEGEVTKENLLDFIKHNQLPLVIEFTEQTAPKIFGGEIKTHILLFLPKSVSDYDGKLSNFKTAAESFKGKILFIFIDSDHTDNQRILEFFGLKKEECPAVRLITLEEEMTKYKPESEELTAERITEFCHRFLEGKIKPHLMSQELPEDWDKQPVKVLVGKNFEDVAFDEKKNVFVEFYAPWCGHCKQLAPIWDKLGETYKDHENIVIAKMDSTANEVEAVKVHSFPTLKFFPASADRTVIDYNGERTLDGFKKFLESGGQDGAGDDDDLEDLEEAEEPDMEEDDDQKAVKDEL
Statin myotox sup = suppressors of statin myotoxicity in C2C12 myotubes, primary screen, cell-based, single point, plate reader | C2C12 myotubes + simvastatin, ATP luminescence, 48 h; scaled: DMSO 0, geranylgeraniol control 100 | rescue of ATP level, % at 7.49 µM | actives 0.78% (n = 330,000);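 active = mean ATP rescue above about 67%, or every replicate alone reaching that limit, limit read from the data, passing the limit was not always enough; inconclusive = no clear call, values can overlap the other calls; inactive = mean under the limit and some replicate under it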;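 also: myotubes were challenged with 10 µM simvastatin during compound exposure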
An asterisk follows results filed as active; u = inconclusive; x = no result given.

SMILES	DENV2 CPE rescue	Cneo AK release	F508del corr	ERp5 inh	PDI inh	Statin myotox sup
Cc1cc(C(=O)NNC(=O)c2ccc(S(=O)(=O)N(C)C)cc2)c(C)o1	3.7	x	x	-6.0	-0.5	-0.2
O=C(NCc1ccccc1F)[C@H]1N[C@H]2c3ccc(-c4ccccc4F)c(=O)n3C[C@H]2[C@@H]1CO	82.3*	3.0	-3.4	-3.2	x	-21.7
CCc1ccccc1NC(=O)c1cnc2n(c1=O)CCS2	34.8*	6.5	-3.4	3.4	-30.8	-6.5
Cc1noc(C)c1NC(=O)N(C)C[C@H]1Oc2c(cccc2N(C)C)C(=O)N([C@@H](C)CO)C[C@H]1C	15.9	-4.1	2.2	-0.7	x	5.9
COCC(=O)Nc1ccc2c(c1)OC[C@H](C)N(C(=O)c1ccncc1)C[C@H](C)[C@H](OC)CN(C)C2=O	12.7	-0.5	-1.2	13.3	x	-6.8
CC(=O)N1[C@H](CO)[C@H]2c3ccccc3N(S(=O)(=O)c3ccc(F)cc3)C[C@H]21	x	-2.8	0.2	x	x	7.5
COc1ccc(C(=O)N2CCC2(C)C(=O)O)cc1F (stereo not given)	78.9*	0.1	-0.5	-1.2	9.3	8.8
CN1CCCC(OC(=O)c2ccccc2Br)C1 (stereo not given)	-3.6	1.3	-1.3	0.1	-4.3	6.5
NNC(=O)c1[nH]c2ccc(Br)cc2c1-c1ccccc1	-7.0	x	7.7	-4.0	-5.9	x
O=C(C[C@@H]1C=C[C@@H](NC(=O)CN2CCOCC2)[C@@H](CO)O1)NCCc1ccncc1	0.1	x	2.3	-0.3	x	x
O=S(=O)(N[C@@H]1CC[C@@H](CCn2cc(-c3cccc(F)c3)nn2)O[C@@H]1CO)c1ccccc1	-4.1	-0.6	-0.6	0.5	x	-2.8
C[C@H]1CN([C@@H](C)CO)C(=O)c2cccc(N(C)C)c2O[C@@H]1CN(C)C(=O)Nc1ccc2c(c1)OCO2	2.3	-10.3	-2.6	9.6	x	-11.0
CCC(=O)Nc1cccc(-c2cc3ccccc3oc2=O)c1	29.9*	x	x	-0.5	1.8	x
O=C(C[C@@H]1C=C[C@H](NC(=O)C2CCC2)[C@H](CO)O1)NCCCN1CCOCC1	1.2	-5.7	0.7	-4.4	x	-3.1
Cc1noc(C)c1S(=O)(=O)N(C)C[C@@H]1Oc2ccc(NS(=O)(=O)c3cn(C)cn3)cc2CC(=O)N([C@H](C)CO)C[C@H]1C	u	-1.4	-1.5	-0.6	x	-19.7
CC(=O)NC(Cc1c[nH]c2ccccc12)C(=O)OCC(=O)N1CCN(S(=O)(=O)c2ccc(Cl)cc2)CC1 (stereo not given)	3.3	-0.6	1.8	-8.5	31.6*	7.3
COc1ccc(NC(=O)Nc2ccc3c(c2)C(=O)N([C@@H](C)CO)C[C@@H](C)[C@H](CN(C)Cc2ccccc2)OCCCC[C@@H](C)O3)cc1	10.7	-0.4	0.2	0.8	x	x
CCC(Sc1nc2n[nH]c(C)c2c(=N)n1-c1ccc(C)c(Cl)c1)C(=O)N1CCOCC1 (stereo not given)	x	5.1	x	x	-16.8	96.0*
Cc1nnc(Nc2ccc(C(=O)O)cc2)[nH]c1=O	-2.3	x	-2.4	-2.2	-3.3	x
O=C([C@@H]1[C@@H](CO)[C@@H]2Cn3c(cccc3=O)[C@@H]2N1CCC(F)(F)F)N1CCCCC1	-19.6	101.7*	x	5.0	x	-9.2
C[C@@H]1CN([C@@H](C)CO)C(=O)Cc2cc(NS(=O)(=O)c3ccc(F)cc3)ccc2O[C@H]1CN(C)Cc1ccc(-c2ccccc2)cc1	x	x	3.4	x	x	79.8*
COCC(=O)N(C)C[C@H]1Oc2ncc(-c3ccccc3OC)cc2C(=O)N([C@@H](C)CO)C[C@@H]1C	21.4*	-3.6	-1.6	9.0	x	-10.3
CCCCCCCCC(=O)O	x	-0.9	x	x	x	-3.1
Cc1ccc(S(=O)(=O)Nc2ccc3c(c2)CC(=O)N([C@@H](C)CO)C[C@@H](C)[C@@H](CN(C)Cc2ccncc2)O3)cc1	-0.6	1.1	-2.5	3.7	x	-9.7
O=C(O)CCC(=O)OCC1CCCCC1	x	2.6	x	-0.7	-2.1	114.2*

Source: PubChem BioAssay (Broad Institute)
